Source: ChEMBL document CHEMBL4334464, “From Phenylthiazoles to Phenylpyrazoles: Broadening the Antibacterial Spectrum toward Carbapenem-Resistant Bacteria” (J Med Chem, 2019)
The source made the active and inactive calls. The rule behind the calls is not given here.

Experiments:
[1] = system: Staphylococcus aureus; assay: Antibacterial activity against methicillin-resistant Staphylococcus aureus NRS123-USA400 infected in mouse J774 cells assessed as reduction in intracellular bacterial cells at 2 times MIC incubated for 24 hrs followed by re-plating on TSA plate and measured after 18 to 22 hrs relative to control; assay type: functional; parameters: scale not given: the % may be the effect or the level left
Summary of the method: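 J774 murine macrophages were infected with MRSA USA400 and then treated at 2×MIC for 24 h, in triplicate. The read-out was percent reduction in intracellular colony-forming units versus untreated infected cells.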

[2] = system: Staphylococcus aureus; assay: Antibacterial activity against methicillin-resistant Staphylococcus aureus NRS123-USA400 clinical isolates assessed as ratio of MIC after and before 8 serial passages by broth microdilution assay; assay type: functional
Summary of the method: (§1)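 MRSA USA400 was serially passaged over a 14-day period in the presence of each compound or control antibiotic. MIC was determined by broth microdilution after each passage. A four-fold rise in MIC was taken as a sign of resistance.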

[3] = system: Staphylococcus aureus; assay: Antibacterial activity against methicillin-resistant Staphylococcus aureus NRS123-USA400 clinical isolates assessed as ratio of MIC after and before 14 serial passages by broth microdilution assay; assay type: functional; summary of the method: as §1
[4] = Stability in human liver microsomes assessed as compound remaining incubated for 30 mins in presence of NADPH by LC/MS/MS analysis; assay type: ADME, Microsome; conditions: read-out: Stability
Summary of the method: (§2)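 Two independent runs (1st and 2nd) were done at each time point, and the mean percent remaining is reported. Incubations were run both with and without NADPH. Half-life and intrinsic clearance (Clint) were derived from the time-course data.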

[5] = Stability in human liver microsomes assessed as compound remaining incubated for 45 mins in presence of NADPH by LC/MS/MS analysis; assay type: ADME, Microsome; conditions: read-out: Stability; summary of the method: as §2
[6] = Stability in human liver microsomes assessed as compound remaining incubated for 60 mins in presence of NADPH by LC/MS/MS analysis; assay type: ADME, Microsome; conditions: read-out: Stability; summary of the method: as §2
[7] = Stability in human liver microsomes assessed as compound remaining incubated for 15 mins in absence of NADPH by LC/MS/MS analysis; assay type: ADME, Microsome; conditions: read-out: Stability
[8] = Stability in human liver microsomes assessed as compound remaining incubated for 30 mins in absence of NADPH by LC/MS/MS analysis; assay type: ADME, Microsome; conditions: read-out: Stability; summary of the method: as §2
[9] = Stability in human liver microsomes assessed as compound remaining incubated for 45 mins in absence of NADPH by LC/MS/MS analysis; assay type: ADME, Microsome; conditions: read-out: Stability; summary of the method: as §2
[10] = Stability in human liver microsomes assessed as compound remaining incubated for 60 mins in absence of NADPH by LC/MS/MS analysis; assay type: ADME, Microsome; conditions: read-out: Stability; summary of the method: as §2
[11] = Intrinsic clearance in human liver microsomes in absence of NADPH by LC/MS/MS analysis; assay type: ADME, Microsome; conditions: read-out: CLH
[12] = Apparent permeability across apical to basolateral side in human Caco2 cells after 2 hrs by LC/MS/MS analysis; assay type: ADME, cell-based; conditions: Caco-2
[13] = Apparent permeability across basolateral to apical side in human Caco2 cells after 2 hrs by LC/MS/MS analysis; assay type: ADME, cell-based; conditions: Caco-2
[14] = Efflux ratio of apparent permeability across basolateral to apical side over apical to basolateral side in human Caco2 cells after 2 hrs by LC/MS/MS analysis; assay type: ADME, cell-based; conditions: Caco-2
[15] = system: Salmonella enteritidis; assay: Antibacterial activity against Salmonella enteritidis ATCC 14028 infected in mouse J774 cells assessed as reduction in intracellular bacterial cells at 2 times MIC incubated for 24 hrs followed by re-plating on TSA plate and measured after 18 to 22 hrs relative to control; assay type: functional, Salmonella enterica subsp. enterica serovar Enteritidis; parameters: scale not given: the % may be the effect or the level left
Summary of the method: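 J774 murine macrophages infected with Salmonella enteritidis ATCC 14028, then treated at 2×MIC for 24 h, in triplicate. Read-out is the percent reduction in intracellular colony forming units versus the untreated control.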

[16] = system: Staphylococcus aureus; assay: Antibacterial activity against methicillin-resistant Staphylococcus aureus NRS123-USA400 clinical isolates over 14 serial passages by broth microdilution assay; assay type: functional, organism-based; summary of the method: as §1
[17] = Half life in Sprague-Dawley rat at 5 mg/kg, iv administered as bolus dose measured over 12 hrs by LC-MS/MS analysis; assay type: ADME, organism-based; conditions: in vivo
[18] = Clearance in Sprague-Dawley rat at 5 mg/kg, iv administered as bolus dose measured over 12 hrs by LC-MS/MS analysis; assay type: ADME, organism-based; conditions: in vivo
[19] = system: Staphylococcus aureus; assay: Potency index, ratio of compound effect to vancomycin effect for antibiofilm activity against methicillin-resistant Staphylococcus aureus NRS384-USA300 clinical isolates at 0.5 times MIC; assay type: functional
[20] = system: Staphylococcus aureus; assay: Antibacterial activity against methicillin-resistant Staphylococcus aureus NRS123-USA400 clinical isolates assessed as ratio of MIC after and before 10 serial passages by broth microdilution assay; assay type: functional; summary of the method: as §1

Structure (SMILES) | Activity [1] [%] | Ratio [2] | Ratio [3] | remaining at 0.5 h [4] [%] | remaining at 0.75 h [5] [%] | remaining at 1 h [6] [%] | remaining at 0.25 h [7] [%] | remaining at 0.5 h [8] [%] | remaining at 0.75 h [9] [%] | remaining at 1 h [10] [%] | microsomal CLint [11] [µL/min/mg] | Papp A→B at 2 h [12] [×10⁻⁶ cm/s] | Papp B→A at 2 h [13] [×10⁻⁶ cm/s] | efflux ratio at 2 h [14] | Activity [15] [%] | Activity [16] | half-life [17] [h] | clearance [18] [mL/min] | Ratio [19] | Ratio [20]
C/C(=N\NC1=NCCN1)c1cnn(-c2ccc(C#CC3CCCC3)cc2)c1C | 98.4 | 1 | 2 | 92 | 79 | 79 | 98 | 97 | 97 | 97 | < 116 | 0.1 | 0.15 | 1.5 |  |  |  |  |  | 
C/C(=N\NC(=N)N)c1cnn(-c2ccc(C#CC3CCCC3)cc2)c1C | 90 |  |  | 92 | 81 | 82 | 99 | 99 | 99 | 91 | < 116 | 0.01 | 0.01 | 1 | 98 | Active | 10.5 | 16.7 | 2 | 
C/C(=N\NC(=N)N)c1cnn(-c2ccc(C#Cc3ccccc3)cc2)c1C |  |  |  |  |  |  |  |  |  |  |  |  |  |  | 70 |  |  |  |  | 1
